Measurements: ChEMBL document CHEMBL3734660, “Inhibitory effect of cytotoxic stilbenes related to resveratrol on the expression of the VEGF, hTERT and c-Myc genes” (Eur J Med Chem, 2015)
≈ marks a conversion by molar mass, not a printed value.

Columns and labels:
[1] = Selectivity ratio of IC50 for HEK293 cells to IC50 for human HT-29 cells; assay type: ADME, cell-based; details: HEK293 cells versus HT-29 cells, read-out: Ratio IC50
[2] = Selectivity ratio of IC50 for HEK293 cells to IC50 for human MCF7 cells; assay type: ADME, cell-based; details: HEK293 cells versus MCF7 cells, read-out: Ratio IC50
HT-29 [3] = test: Inhibition of VEGF protein secretion in human HT-29 cells at 1 ng/mL after 72 hrs by ELISA relative to control; assay type: functional; design: scale not given: the % may be the effect or the level left
[4] = Inhibition of VEGF protein secretion in human HT-29 cells at 2 ng/mL after 72 hrs by ELISA relative to control; assay type: functional; design: scale not given: the % may be the effect or the level left
HT-29 [5] = test: Inhibition of VEGF protein secretion in human HT-29 cells at 3 ng/mL after 72 hrs by ELISA relative to control; assay type: functional; design: scale not given: the % may be the effect or the level left
MCF7 [6] = test: Inhibition of VEGF protein secretion in human MCF7 cells at 1 ng/mL after 72 hrs by ELISA relative to control; assay type: functional; design: scale not given: the % may be the effect or the level left
MCF7 [7] = test: Inhibition of VEGF protein secretion in human MCF7 cells at 2 ng/mL after 72 hrs by ELISA relative to control; assay type: functional; design: scale not given: the % may be the effect or the level left
HT-29 [8] = test: Down regulation of VEGF gene expression in human HT-29 cells at 1 ng/mL after 48 hrs by RT-qPCR analysis relative to control; assay type: functional
How it was run: (§1)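 HT-29 or MCF-7 cells grown to 70–80% confluence, serum-starved 24 h, then exposed to compound in DMSO for 48 h; DMSO-only control. Total RNA extracted and transcript measured by RT-qPCR, normalized to β-actin and expressed as percentage of control. At least three measurements; mean ± SEM; one-sample t-test.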

HT-29 [9] = test: Down regulation of VEGF gene expression in human HT-29 cells at 2 ng/mL after 48 hrs by RT-qPCR analysis relative to control; assay type: functional; how it was run: as §1
HT-29 [10] = test: Down regulation of VEGF gene expression in human HT-29 cells at 3 ng/mL after 48 hrs by RT-qPCR analysis relative to control; assay type: functional; how it was run: as §1
MCF7 [11] = test: Down regulation of VEGF gene expression in human MCF7 cells at 1 ng/mL after 48 hrs by RT-qPCR analysis relative to control; assay type: functional; how it was run: as §1
MCF7 [12] = test: Down regulation of VEGF gene expression in human MCF7 cells at 2 ng/mL after 48 hrs by RT-qPCR analysis relative to control; assay type: functional; how it was run: as §1
HT-29 [13] = test: Down regulation of hTERT gene expression in human HT-29 cells at 1 ng/mL after 48 hrs by RT-qPCR analysis relative to control; assay type: functional; how it was run: as §1
HT-29 [14] = test: Down regulation of hTERT gene expression in human HT-29 cells at 2 ng/mL after 48 hrs by RT-qPCR analysis relative to control; assay type: functional; how it was run: as §1
HT-29 [15] = test: Down regulation of hTERT gene expression in human HT-29 cells at 3 ng/mL after 48 hrs by RT-qPCR analysis relative to control; assay type: functional; how it was run: as §1
MCF7 [16] = test: Down regulation of hTERT gene expression in human MCF7 cells at 1 ng/mL after 48 hrs by RT-qPCR analysis relative to control; assay type: functional; how it was run: as §1
MCF7 [17] = test: Down regulation of hTERT gene expression in human MCF7 cells at 2 ng/mL after 48 hrs by RT-qPCR analysis relative to control; assay type: functional; how it was run: as §1
HT-29 [18] = test: Down regulation of c-Myc gene expression in human HT-29 cells at 1 ng/mL after 48 hrs by RT-qPCR analysis relative to control; assay type: functional; how it was run: as §1
HT-29 [19] = test: Down regulation of c-Myc gene expression in human HT-29 cells at 2 ng/mL after 48 hrs by RT-qPCR analysis relative to control; assay type: functional; how it was run: as §1
HT-29 [20] = test: Down regulation of c-Myc gene expression in human HT-29 cells at 3 ng/mL after 48 hrs by RT-qPCR analysis relative to control; assay type: functional; how it was run: as §1
MCF7 [21] = test: Down regulation of c-Myc gene expression in human MCF7 cells at 1 ng/mL after 48 hrs by RT-qPCR analysis relative to control; assay type: functional; how it was run: as §1
MCF7 [22] = test: Down regulation of c-Myc gene expression in human MCF7 cells at 2 ng/mL after 48 hrs by RT-qPCR analysis relative to control; assay type: functional; how it was run: as §1
HT-29 [23] = test: Potency index, ratio of compound activity to resveratrol activity for down regulation of hTERT gene expression in human HT-29 cells; assay type: functional
HT-29 [24] = test: Potency index, ratio of compound activity to resveratrol activity for down regulation of c-Myc gene expression in human HT-29 cells; assay type: functional
MCF7 [25] = test: Potency index, ratio of compound activity to resveratrol activity for down regulation of hTERT gene expression in human MCF7 cells; assay type: functional
MCF7 [26] = test: Potency index, ratio of compound activity to resveratrol activity for down regulation of c-Myc gene expression in human MCF7 cells; assay type: functional
MCF7 [27] = test: Potency index, ratio of compound activity to resveratrol activity for down regulation of VEGF gene expression in human MCF7 cells; assay type: functional
HEK293 = test: Cytotoxicity against HEK293 cells assessed inhibition of cell proliferation after 3 days by MTT assay; details: Homo sapiens, HEK293, 72 h
MCF7 [28] = test: Cytotoxicity against human MCF7 cells assessed inhibition of cell proliferation after 3 days by MTT assay; details: MCF7, 72 h
HT-29 [29] = test: Cytotoxicity against human HT-29 cells assessed inhibition of cell proliferation after 3 days by MTT assay; details: HT-29, 72 h
HT-29 [30] = test: Inhibition of VEGF protein secretion in human HT-29 cells at 10 ug/mL after 72 hrs by ELISA relative to control; assay type: functional; design: scale not given: the % may be the effect or the level left
MCF7 [31] = test: Inhibition of VEGF protein secretion in human MCF7 cells at 10 ug/mL after 72 hrs by ELISA relative to control; assay type: functional; design: scale not given: the % may be the effect or the level left
HT-29 [32] = test: Down regulation of VEGF gene expression in human HT-29 cells at 10 ug/mL after 48 hrs by RT-qPCR analysis relative to control; assay type: functional; how it was run: as §1
MCF7 [33] = test: Down regulation of VEGF gene expression in human MCF7 cells at 10 ug/mL after 48 hrs by RT-qPCR analysis relative to control; assay type: functional; how it was run: as §1
HT-29 [34] = test: Down regulation of hTERT gene expression in human HT-29 cells at 10 ug/mL after 48 hrs by RT-qPCR analysis relative to control; assay type: functional; how it was run: as §1
MCF7 [35] = test: Down regulation of hTERT gene expression in human MCF7 cells at 10 ug/mL after 48 hrs by RT-qPCR analysis relative to control; assay type: functional; how it was run: as §1
HT-29 [36] = test: Down regulation of c-Myc gene expression in human HT-29 cells at 10 ug/mL after 48 hrs by RT-qPCR analysis relative to control; assay type: functional; how it was run: as §1
MCF7 [37] = test: Down regulation of c-Myc gene expression in human MCF7 cells at 10 ug/mL after 48 hrs by RT-qPCR analysis relative to control; assay type: functional; how it was run: as §1

## COc1ccc(/C=C/c2ccc(N)cc2)cc1
[1]
  selectivity ratio: 3.4
[2]
  selectivity ratio: 5.7
HT-29 [3]
  Activity: 92%
[4]
  Activity: 84%
HT-29 [5]
  Activity: 59%
MCF7 [6]
  Activity: 100%
MCF7 [7]
  Activity: 75%
HT-29 [8]
  Activity: 65%
HT-29 [9]
  Activity: 66%
HT-29 [10]
  Activity: 67%
MCF7 [11]
  Activity: 48%
MCF7 [12]
  Activity: 36%
HT-29 [13]
  Activity: 100%
HT-29 [14]
  Activity: 100%
HT-29 [15]
  Activity: 48%
MCF7 [16]
  Activity: 80%
MCF7 [17]
  Activity: 51%
HT-29 [18]
  Activity: 88%
HT-29 [19]
  Activity: 71%
HT-29 [20]
  Activity: 69%
MCF7 [21]
  Activity: 54%
MCF7 [22]
  Activity: 30%
HT-29 [23]
  Ratio: 3000
HT-29 [24]
  Ratio: 3000
MCF7 [25]
  Ratio: 3000
MCF7 [26]
  Ratio: 3000
MCF7 [27]
  Ratio: 5000
HEK293
  IC50: 0.012 µg/mL (≈ 0.0533 µM)
MCF7 [28]
  IC50: 0.0021 µg/mL (≈ 0.00932 µM)
HT-29 [29]
  IC50: 0.0036 µg/mL (≈ 0.016 µM)

## Oc1ccc(/C=C/c2cc(O)cc(O)c2)cc1 [RESVERATROL]
[1]
  selectivity ratio: 0.2
[2]
  selectivity ratio: 0.4
HT-29 [30]
  Activity: 78%
MCF7 [31]
  Activity: 100%
HT-29 [32]
  Activity: 65%
MCF7 [33]
  Activity: 54%
HT-29 [34]
  Activity: 57%
MCF7 [35]
  Activity: 77%
HT-29 [36]
  Activity: 51%
MCF7 [37]
  Activity: 41%
HEK293
  IC50: 7.1 µg/mL (≈ 31.1 µM)
MCF7 [28]
  IC50: 16.1 µg/mL (≈ 70.5 µM)
HT-29 [29]
  IC50: 34.1 µg/mL (≈ 149 µM)
